Results pooled from the literature.
Lines come from different studies, so protocols differ.
Target: MAP/microtubule affinity-regulating kinase 4 (MARK4, Homo sapiens, UniProt Q96L34)
One construct used (Q96L34 1-752): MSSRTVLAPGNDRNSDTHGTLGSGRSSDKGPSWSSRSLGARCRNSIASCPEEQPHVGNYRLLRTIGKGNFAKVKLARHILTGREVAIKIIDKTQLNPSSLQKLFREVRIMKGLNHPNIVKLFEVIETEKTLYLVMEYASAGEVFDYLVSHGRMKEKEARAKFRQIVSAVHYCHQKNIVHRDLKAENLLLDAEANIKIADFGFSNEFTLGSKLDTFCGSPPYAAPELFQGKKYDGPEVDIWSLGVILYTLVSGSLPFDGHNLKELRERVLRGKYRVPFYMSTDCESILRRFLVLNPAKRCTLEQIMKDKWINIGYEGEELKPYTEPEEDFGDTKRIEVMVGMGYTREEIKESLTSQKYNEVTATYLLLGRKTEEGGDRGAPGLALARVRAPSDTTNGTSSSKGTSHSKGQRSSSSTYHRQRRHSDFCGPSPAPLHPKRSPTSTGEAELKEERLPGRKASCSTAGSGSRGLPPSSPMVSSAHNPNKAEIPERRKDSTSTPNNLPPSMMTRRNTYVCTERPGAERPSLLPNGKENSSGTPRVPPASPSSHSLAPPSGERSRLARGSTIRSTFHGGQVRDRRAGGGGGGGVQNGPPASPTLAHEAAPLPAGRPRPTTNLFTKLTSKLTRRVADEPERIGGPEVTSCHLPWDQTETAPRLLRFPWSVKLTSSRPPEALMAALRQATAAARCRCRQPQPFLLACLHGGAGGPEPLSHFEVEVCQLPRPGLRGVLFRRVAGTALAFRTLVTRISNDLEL

Cc1nn(CC(F)(F)F)cc1Nc1ncc(Br)c(NCCc2cnc[nH]2)n1
remaining activity (enzyme activity, inhibitor, radiometric; 1 µM): 49%

CO[C@@H](C)c1c(Nc2ccc([C@H](N(C)C(=O)C3CCS(=O)(=O)CC3)C(F)(F)F)cc2)cnc2cc(Cl)nn12
remaining binding (cell-free assay, competition with immobilised ligand; 1 µM): 76%

O=C(NCCCNc1nc(Nc2cccc(CN3CCOCC3)c2)ncc1C1CC1)C1CCC1
remaining activity (enzyme activity, inhibitor, radiometric; 1 µM): 5%

CN1CC(Oc2cnc(C#N)cc2-c2ccn3nc(NC(=O)C4CC4)cc3c2)C1
inhibition (enzyme activity, inhibitor; 1 µM): 8%

NS(=O)(=O)c1ccc(CNc2nc(Nc3cccc(NC(=O)N4CCCC4)c3)ncc2Br)cc1
remaining activity (enzyme activity, inhibitor, radiometric; 1 µM): 42%

CCCOc1ccc([C@@H]2[C@@H](C(=O)O)[C@H](c3ccc4c(c3)OCO4)CN2CC(=O)Nc2c(CC)cccc2CC)cc1
remaining binding (cell-free assay, competition with immobilised ligand; 1 µM): 100%

NS(=O)(=O)c1ccc(CNc2nc(Nc3cccc(NC(=O)N4CCCC4)c3)ncc2C2CC2)cc1
remaining activity (enzyme activity, inhibitor, radiometric; 1 µM): 89%

COc1cc(Nc2c(C#N)cnc3cc(OCCCN4CCN(C)CC4)c(OC)cc23)c(Cl)cc1Cl
remaining signal (cell-free assay; 0.5 µM): 60.6%

NS(=O)(=O)c1ccc(CNc2ccnc(Nc3cccc(CN4CCOCC4)c3)n2)cc1
remaining activity (enzyme activity, inhibitor, radiometric; 1 µM): 98%

CC(=O)N1CCC(c2ccc(C(=O)NC(=N)N)cc2C(F)(F)F)CC1
remaining binding (cell-free assay, competition with immobilised ligand; 1 µM): 100%

COc1cc2ncnc(Nc3ccc(F)c(Cl)c3)c2cc1OCCCN1CCOCC1
remaining signal (cell-free assay; 0.5 µM): 94.2%

C[C@H](c1cccc(C#N)c1)n1cc(Cl)cc(C(N)=O)c1=N
remaining binding (cell-free assay, competition with immobilised ligand; 1 µM): 99%

NS(=O)(=O)c1ccc(CNc2nc(Nc3cccc(CN4CCOCC4)c3)ncc2Br)cc1
remaining activity (enzyme activity, inhibitor, radiometric; 1 µM): 61%

CCS(=O)(=O)c1cc2cc(C[C@@](O)(CC(C)(C)c3ccc(F)cc3C(N)=O)C(F)(F)F)[nH]c2cn1
remaining binding (cell-free assay, competition with immobilised ligand; 1 µM): 100%

Cc1nn(CC(F)(F)F)cc1Nc1nccc(NCCc2cnc[nH]2)n1
remaining activity (enzyme activity, inhibitor, radiometric; 1 µM): 99%

COc1cc(Nc2cnc(C#N)c(O[C@H](C)CN(C)C)n2)ncc1-c1cnn(C)c1
remaining activity (enzyme activity, inhibitor, radiometric; 10 µM): 83%

CCOc1cc(-c2nncn2C)ccc1Nc1ncc2cc(C)nc(NCC(C)(C)C)c2n1
inhibition (enzyme activity, inhibitor, FRET; 1 µM): < 15%

Nc1ncnc2occ(-c3ccc(NC(=O)Nc4cc(C(F)(F)F)ccc4F)cc3)c12
remaining signal (cell-free assay, inhibitor; 20 µM): 51%

CCOCCn1cc(C(=O)Nc2ccc(-n3nc(-c4cccnc4)cc3C(F)(F)F)cn2)ccc1=O
remaining binding (cell-free assay, competition with immobilised ligand; 1 µM): 100%

COc1cc2ncnc(Nc3ccc(Oc4ccccc4)cc3C)c2cc1OC
inhibition (enzyme activity, inhibitor; 1 µM): 6%

CS(=O)(=O)NCC[C@H](NC(=O)c1cncc2c1cnn2-c1ccc(F)cc1)c1ccnc(S(C)(=O)=O)c1
remaining binding (cell-free assay, competition with immobilised ligand; 1 µM): 78%

N[C@@H]1CCN(c2nccc(-c3cnn4ncccc34)n2)C1
remaining binding (binding; 1 µM): 100%

FC(F)(F)Oc1cccc(-c2cnc3ccc(-c4ccncc4)nn23)c1
activity vs control (enzyme activity, inhibitor, radiometric; 5 µM): 93%

NS(=O)(=O)c1cc(NC(=O)Cc2ccccc2)ccc1Oc1cccc(Cl)c1
remaining binding (cell-free assay, competition with immobilised ligand; 1 µM): 100%

O=C(NCCCNc1ccnc(Nc2cccc(NC(=O)N3CCCC3)c2)n1)C1CCC1
remaining activity (enzyme activity, inhibitor, radiometric; 1 µM): 85%
